Data as given in ChEMBL document CHEMBL4689842, “EUbOPEN Chemogenomics Library wave 1” (2021).

How the values were obtained:
[1] = system: HEK-293T; assay: Multiplex assay against HEK293T; assay type: toxicity, cell-based; settings: human;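 for Population Tubulin-Different-Phenotype (%): share of the cells with healthy nuclei that show this phenotype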
Summary of the method: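 Compound was added to live cells that had been stained at seeding with Hoechst33342, BioTracker Green Microtubule Cytoskeleton Dye, MitoTracker Red and Annexin V Alexa Fluor 680, and imaging followed on a CQ1 microscope at 37°C and 5% CO2. CellPathfinder machine-learning gating divided cells into Hoechst high-intensity objects or normal cells, normal cells into healthy, pyknosed or fragmented nuclei, and pyknosed cells into mitotic or apoptotic. Tubulin, mitochondrial-mass and membrane-permeability phenotypes are per cents of healthy-nucleus cells.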

[2] = system: Fibroblast; assay: Incucyte cell viability with human fibroblast; assay type: toxicity, cell-based; settings: 10 µM, compound concentration 10 uM; note: filed as whole numbers so only -1 and 0 and 1 occur
[3] = 12 h, 1 µM, compound concentration 1 uM, replicate 1
[4] = 12 h, 1 µM, compound concentration 1 uM, replicate 2
[5] = 12 h, 10 µM, compound concentration 10 uM, replicate 1
[6] = 12 h, 10 µM, compound concentration 10 uM, replicate 2
[7] = 24 h, 1 µM, compound concentration 1 uM, replicate 1
[8] = 24 h, 1 µM, compound concentration 1 uM, replicate 2
[9] = 24 h, 10 µM, compound concentration 10 uM, replicate 1
[10] = 24 h, 10 µM, compound concentration 10 uM, replicate 2
[11] = 48 h, 1 µM, compound concentration 1 uM, replicate 1
[12] = 48 h, 1 µM, compound concentration 1 uM, replicate 2
[13] = 48 h, 10 µM, compound concentration 10 uM, replicate 1
[14] = 48 h, 10 µM, compound concentration 10 uM, replicate 2

COc1ccc(NS(=O)(=O)c2sc3ccc(Cl)cc3c2C)cc1N1CCNCC1.Cl
Population Apoptotic (%) [1, 3]: 40% | Population Fragmented Nuclei (%) [1, 3]: 17% | Population Healthy Nuclei (%) [1, 3]: 36% | Population Hoechst High Intensity Objects (%) [1, 3]: 35% | Population Membrane Permeable-Phenotype (%) [1, 3]: 5% | Population Mitochondria Different-Phenotype (%) [1, 3]: 66% | Population Mitotic Cells (%) [1, 3]: 59% | Population Normal (%) [1, 3]: 64% | Population Pyknosed Nuclei (%) [1, 3]: 45% | Population Tubulin-Different-Phenotype (%) [1, 3]: 32% | Total Cell Count [1, 3]: 385 | Population Apoptotic (%) [1, 4]: 15% | Population Fragmented Nuclei (%) [1, 4]: 5% | Population Healthy Nuclei (%) [1, 4]: 41% | Population Hoechst High Intensity Objects (%) [1, 4]: 3% | Population Membrane Permeable-Phenotype (%) [1, 4]: 15% | Population Mitochondria Different-Phenotype (%) [1, 4]: 25% | Population Mitotic Cells (%) [1, 4]: 84% | Population Normal (%) [1, 4]: 96% | Population Pyknosed Nuclei (%) [1, 4]: 53% | Population Tubulin-Different-Phenotype (%) [1, 4]: 39% | Total Cell Count [1, 4]: 233 | Population Apoptotic (%) [1, 5]: 71% | Population Fragmented Nuclei (%) [1, 5]: 7% | Population Healthy Nuclei (%) [1, 5]: 33% | Population Hoechst High Intensity Objects (%) [1, 5]: 12% | Population Membrane Permeable-Phenotype (%) [1, 5]: 4% | Population Mitochondria Different-Phenotype (%) [1, 5]: 99% | Population Mitotic Cells (%) [1, 5]: 28% | Population Normal (%) [1, 5]: 87% | Population Pyknosed Nuclei (%) [1, 5]: 59% | Total Cell Count [1, 5]: 350 | Population Apoptotic (%) [1, 6]: 57% | Population Fragmented Nuclei (%) [1, 6]: 3% | Population Healthy Nuclei (%) [1, 6]: 16% | Population Hoechst High Intensity Objects (%) [1, 6]: 4% | Population Membrane Permeable-Phenotype (%) [1, 6]: 6% | Population Mitochondria Different-Phenotype (%) [1, 6]: 86% | Population Mitotic Cells (%) [1, 6]: 42% | Population Normal (%) [1, 6]: 95% | Population Pyknosed Nuclei (%) [1, 6]: 79% | Population Tubulin-Different-Phenotype (%) [1, 6]: 96% | Total Cell Count [1, 6]: 186 | Population Apoptotic (%) [1, 7]: 46% | Population Fragmented Nuclei (%) [1, 7]: 21% | Population Healthy Nuclei (%) [1, 7]: 40% | Population Hoechst High Intensity Objects (%) [1, 7]: 39% | Population Membrane Permeable-Phenotype (%) [1, 7]: 2% | Population Mitochondria Different-Phenotype (%) [1, 7]: 61% | Population Mitotic Cells (%) [1, 7]: 53% | Population Normal (%) [1, 7]: 60% | Population Pyknosed Nuclei (%) [1, 7]: 38% | Population Tubulin-Different-Phenotype (%) [1, 7]: 43% | Total Cell Count [1, 7]: 399 | Population Apoptotic (%) [1, 8]: 22% | Population Fragmented Nuclei (%) [1, 8]: 4% | Population Healthy Nuclei (%) [1, 8]: 58% | Population Hoechst High Intensity Objects (%) [1, 8]: 2% | Population Membrane Permeable-Phenotype (%) [1, 8]: 4% | Population Mitochondria Different-Phenotype (%) [1, 8]: 36% | Population Mitotic Cells (%) [1, 8]: 77% | Population Normal (%) [1, 8]: 97% | Population Pyknosed Nuclei (%) [1, 8]: 36% | Population Tubulin-Different-Phenotype (%) [1, 8]: 54% | Total Cell Count [1, 8]: 278 | Population Apoptotic (%) [1, 9]: 74% | Population Fragmented Nuclei (%) [1, 9]: 10% | Population Healthy Nuclei (%) [1, 9]: 34% | Population Hoechst High Intensity Objects (%) [1, 9]: 21% | Population Membrane Permeable-Phenotype (%) [1, 9]: 4% | Population Mitochondria Different-Phenotype (%) [1, 9]: 98% | Population Mitotic Cells (%) [1, 9]: 25% | Population Normal (%) [1, 9]: 78% | Population Pyknosed Nuclei (%) [1, 9]: 54% | Population Tubulin-Different-Phenotype (%) [1, 9]: 97% | Total Cell Count [1, 9]: 356 | Population Apoptotic (%) [1, 10]: 90% | Population Fragmented Nuclei (%) [1, 10]: 4% | Population Healthy Nuclei (%) [1, 10]: 25% | Population Hoechst High Intensity Objects (%) [1, 10]: 8% | Population Membrane Permeable-Phenotype (%) [1, 10]: 2% | Population Mitochondria Different-Phenotype (%) [1, 10]: 97% | Population Mitotic Cells (%) [1, 10]: 9% | Population Normal (%) [1, 10]: 91% | Population Pyknosed Nuclei (%) [1, 10]: 70% | Total Cell Count [1, 10]: 187 | Population Apoptotic (%) [1, 11]: 47% | Population Fragmented Nuclei (%) [1, 11]: 23% | Population Healthy Nuclei (%) [1, 11]: 51% | Population Hoechst High Intensity Objects (%) [1, 11]: 29% | Population Membrane Permeable-Phenotype (%) [1, 11]: 1% | Population Mitochondria Different-Phenotype (%) [1, 11]: 37% | Population Mitotic Cells (%) [1, 11]: 52% | Population Normal (%) [1, 11]: 70% | Population Pyknosed Nuclei (%) [1, 11]: 25% | Population Tubulin-Different-Phenotype (%) [1, 11]: 32% | Total Cell Count [1, 11]: 493 | Population Apoptotic (%) [1, 12]: 15% | Population Fragmented Nuclei (%) [1, 12]: 4% | Population Healthy Nuclei (%) [1, 12]: 81% | Population Hoechst High Intensity Objects (%) [1, 12]: 4% | Population Membrane Permeable-Phenotype (%) [1, 12]: 3% | Population Mitochondria Different-Phenotype (%) [1, 12]: 9% | Population Mitotic Cells (%) [1, 12]: 84% | Population Normal (%) [1, 12]: 95% | Population Pyknosed Nuclei (%) [1, 12]: 14% | Population Tubulin-Different-Phenotype (%) [1, 12]: 41% | Total Cell Count [1, 12]: 485 | Population Fragmented Nuclei (%) [1, 13]: 13% | Population Healthy Nuclei (%) [1, 13]: 39% | Population Hoechst High Intensity Objects (%) [1, 13]: 26% | Population Membrane Permeable-Phenotype (%) [1, 13]: 0% | Population Mitochondria Different-Phenotype (%) [1, 13]: 100% | Population Normal (%) [1, 13]: 73% | Population Pyknosed Nuclei (%) [1, 13]: 47% | Population Tubulin-Different-Phenotype (%) [1, 13]: 95% | Total Cell Count [1, 13]: 367 | Population Apoptotic (%) [1, 14]: 77% | Population Fragmented Nuclei (%) [1, 14]: 4% | Population Healthy Nuclei (%) [1, 14]: 28% | Population Hoechst High Intensity Objects (%) [1, 14]: 15% | Population Membrane Permeable-Phenotype (%) [1, 14]: 6% | Population Mitochondria Different-Phenotype (%) [1, 14]: 95% | Population Mitotic Cells (%) [1, 14]: 22% | Population Normal (%) [1, 14]: 84% | Population Pyknosed Nuclei (%) [1, 14]: 67% | Population Tubulin-Different-Phenotype (%) [1, 14]: 91% | Total Cell Count [1, 14]: 188 | Growth Rate ([2]; 0 h, replicate number 1, timepoint 0 hours): 1 | Growth Rate ([2]; 6 h, replicate number 1, timepoint 6 hours): 1 | Growth Rate ([2]; 6 h, replicate number 2, timepoint 6 hours): 0 | Growth Rate ([2]; 12 h, replicate number 1, timepoint 12 hours): 0 | Growth Rate ([2]; 18 h, replicate number 1, timepoint 18 hours): 0 | Growth Rate ([2]; 24 h, replicate number 1, timepoint 24 hours): 0
